According to ChEMBL document CHEMBL4024747, “Design, Synthesis, and Biological Activities of Vibsanin B Derivatives: A New Class of HSP90 C-Terminal Inhibitors” (J Med Chem, 2017):
Values belong to the compound of their own block, whether it stands above or below them. Active and inactive are the calls of the source. The rule behind the calls is not given here.

How the values were obtained:
[1] = tested on: MCF7; test: Antiproliferative activity against human MCF7 cells assessed as reduction in cell viability after 48 hrs by MTT assay; type: functional, cell-based; conditions: MCF7, 48 h
[2] = tested on: SMMC-7721; test: Antiproliferative activity against human SMMC7721 cells assessed as reduction in cell viability after 48 hrs by MTT assay; type: functional, cell-based; conditions: SMMC-7721, 48 h
[3] = tested on: A549; test: Antiproliferative activity against human A549 cells assessed as reduction in cell viability after 48 hrs by MTT assay; type: functional, cell-based; conditions: A549, 48 h
[4] = tested on: HL-60; test: Antiproliferative activity against human HL60 cells assessed as reduction in cell viability after 48 hrs by MTT assay; type: functional, cell-based; conditions: HL-60, 48 h
[5] = tested on: SW480; test: Antiproliferative activity against human SW480 cells assessed as reduction in cell viability after 48 hrs by MTT assay; type: functional, cell-based; conditions: SW480, 48 h
[6] = species: Oryctolagus cuniculus; test: Inhibition of HSP90 in rabbit reticulocyte lysate assessed as decrease in HSP90-dependant refolding of firefly luciferase at 10 uM after 30 mins by luciferase gene based assay
Summary of the method: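 Firefly luciferase heat-denatured at 41 °C for 10 min, then added with rabbit reticulocyte lysate to compounds at 10 μM. Renaturation at room temperature for 3 h; luciferin substrate added and luminescence read. Refolding expressed relative to DMSO; novobiocin at 500 μM as reference. Three independent experiments.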

[7] = Stability of compound in pH 7.4 PBS at 37 degreeC after 12 hrs by HPLC analysis; type: physicochemical; conditions: buffer, pH 7.4, 12 h
Summary of the method: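 Solution stability determined by HPLC after incubation in PBS pH 7.4 at 37 °C for 12 h.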

[8] = molecular target: Luciferin 4-monooxygenase (Photinus pyralis) (UniProt P08659); test: Inhibition of firefly luciferase activity using luciferin substrate at 10 uM after 30 mins by luminescence assay
Luciferin 4-monooxygenase (Photinus pyralis), sequence (P08659 whole entry): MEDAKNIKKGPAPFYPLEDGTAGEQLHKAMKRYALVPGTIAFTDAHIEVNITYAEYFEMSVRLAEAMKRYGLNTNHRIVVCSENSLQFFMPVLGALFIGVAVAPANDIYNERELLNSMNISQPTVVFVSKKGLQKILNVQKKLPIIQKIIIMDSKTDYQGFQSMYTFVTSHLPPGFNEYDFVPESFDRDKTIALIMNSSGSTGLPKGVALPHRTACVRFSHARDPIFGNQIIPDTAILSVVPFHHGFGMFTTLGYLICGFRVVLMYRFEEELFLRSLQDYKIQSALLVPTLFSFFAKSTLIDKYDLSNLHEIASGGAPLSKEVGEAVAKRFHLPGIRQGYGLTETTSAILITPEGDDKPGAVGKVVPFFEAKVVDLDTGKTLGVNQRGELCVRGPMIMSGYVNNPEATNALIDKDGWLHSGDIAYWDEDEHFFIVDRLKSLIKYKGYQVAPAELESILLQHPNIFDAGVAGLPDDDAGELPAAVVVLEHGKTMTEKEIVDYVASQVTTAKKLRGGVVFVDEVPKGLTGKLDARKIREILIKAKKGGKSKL

Compound: C=C1/C=C/C(=O)/C(CO)=C\C[C@](C)(CCC=C(C)C)/C=C/[C@H]1OC(=O)C=C(C)C
IC50 [1]: 2.75 µM
IC50 [2]: 4.3 µM
IC50 [3]: 3.09 µM
IC50 [4]: 2.81 µM
IC50 [5]: 2.97 µM
inhibition [6]: Active
Stability [7]: Stable
inhibition [8]: inactive

Compound: CC(C)=CCC[C@]1(C)/C=C/[C@@H](OC(=O)C=C(C)C)[C@](C)(O)/C=C/C(=O)/C(CN2CCCC2)=C\C1
IC50 [1]: 0.22 µM
IC50 [2]: 0.14 µM
IC50 [3]: 0.18 µM
IC50 [4]: 0.16 µM
IC50 [5]: 0.31 µM
inhibition [6]: < 50%
inhibition [8]: inactive

Compound: CC(C)=CCC[C@]1(C)/C=C/[C@@H](OC(=O)C=C(C)C)[C@](C)(O)/C=C/C(=O)/C(C(=O)N2CCN(C)CC2)=C\C1
IC50 [1]: 6.3 µM
IC50 [2]: 11.7 µM
IC50 [3]: 8.44 µM
IC50 [4]: 5.47 µM
IC50 [5]: 4.52 µM

Compound: CCN(CC)C/C1=C/C[C@](C)(CCC=C(C)C)/C=C/[C@@H](OC(=O)C=C(C)C)[C@](C)(O)/C=C/C1=O
IC50 [1]: 0.13 µM
IC50 [2]: 0.57 µM
IC50 [3]: 0.13 µM
IC50 [4]: 0.14 µM
IC50 [5]: 0.27 µM

Compound: CC[Si](CC)(CC)OC/C1=C/C[C@](C)(CCC=C(C)C)/C=C/[C@@H](OC(=O)C=C(C)C)[C@](C)(O)/C=C/C1=O
IC50 [1]: 3.15 µM
IC50 [2]: 3.46 µM
IC50 [3]: 3.1 µM
IC50 [4]: 2.81 µM
IC50 [5]: 2.69 µM

Compound: CCN(CC)C(=O)/C1=C/C[C@](C)(CCC=C(C)C)/C=C/[C@@H](OC(=O)C=C(C)C)[C@](C)(O)/C=C/C1=O
IC50 [1]: 12.1 µM
IC50 [2]: 13.8 µM
IC50 [3]: 11.3 µM
IC50 [4]: 9.08 µM
IC50 [5]: 11.7 µM

Compound: CC(C)=CCC[C@]1(C)/C=C/[C@@H](OC(=O)C=C(C)C)[C@](C)(O)/C=C/C(=O)/C(C(=O)O)=C\C1
IC50 [1]: 16.1 µM
IC50 [2]: > 10 µM
IC50 [3]: > 10 µM
IC50 [4]: > 10 µM
IC50 [5]: > 10 µM

Compound: CO[C@]1(C)/C=C/C(=O)/C(CO)=C\C[C@](C)(CCC=C(C)C)/C=C/[C@H]1OC(=O)C=C(C)C
IC50 [1]: 14.3 µM
IC50 [2]: 15.8 µM
IC50 [3]: 14.3 µM
IC50 [4]: 14.3 µM
IC50 [5]: 15.2 µM

Compound: CO[C@H]1/C=C/[C@@](C)(O)[C@H](OC(=O)C=C(C)C)/C=C/[C@@](C)(CCC=C(C)C)C/C=C\1CO
IC50 [1]: 18.5 µM
IC50 [2]: 38.1 µM
IC50 [3]: 19.2 µM
IC50 [4]: 14.8 µM
IC50 [5]: 16.6 µM

Compound: CC(=O)O[C@]1(C)/C=C/C(=O)/C(CO)=C\C[C@](C)(CCC=C(C)C)/C=C/[C@H]1OC(=O)C=C(C)C
IC50 [1]: 2.32 µM
IC50 [2]: 3.08 µM
IC50 [3]: 3.15 µM
IC50 [4]: 2.37 µM
IC50 [5]: 2.01 µM
inhibition [6]: < 50%
Stability [7]: Stable
inhibition [8]: inactive

Compound: CC(C)=CCC[C@]1(C)/C=C/[C@@H](OC(=O)C=C(C)C)[C@](C)(O)/C=C/[C@@H](O)/C(CO)=C\C1
IC50 [1]: 17.4 µM
IC50 [2]: 16.4 µM
IC50 [3]: 18.7 µM
IC50 [4]: 15.9 µM
IC50 [5]: 19.7 µM

Compound: CO/N=C/C1=C/C[C@](C)(CCC=C(C)C)/C=C/[C@@H](OC(=O)C=C(C)C)[C@](C)(O)/C=C/C1=O
IC50 [1]: 2.51 µM
IC50 [2]: 3.47 µM
IC50 [3]: 3.47 µM
IC50 [4]: 4.76 µM
IC50 [5]: 2.63 µM

More lines, now with the values ahead:

IC50 [1]: 17.2 µM
IC50 [2]: 17.2 µM
IC50 [3]: 13.5 µM
IC50 [4]: 12.7 µM
IC50 [5]: 16 µM
Compound: CC(C)=CCC[C@]1(C)/C=C/[C@@H](OC(=O)C=C(C)C)[C@](C)(O)/C=C/C(=O)/C(C(=O)N(C(C)C)C(C)C)=C\C1

IC50 [1]: 27 µM
IC50 [2]: 20.3 µM
IC50 [3]: 15.8 µM
IC50 [4]: 22.6 µM
IC50 [5]: 10.3 µM
Compound: CC(C)=CCC[C@]1(C)/C=C/[C@@H](OC(=O)c2ccccc2)[C@](C)(O)/C=C/C(=O)/C(CO)=C\C1

IC50 [1]: 17.2 µM
IC50 [2]: 14.9 µM
IC50 [3]: 13 µM
IC50 [4]: 12.3 µM
IC50 [5]: 15.1 µM
Compound: CC(C)=CCC[C@]1(C)/C=C/[C@@H](OC(=O)C=C(C)C)[C@](C)(O)/C=C/C(=O)/C(C(=O)N2CCCC2)=C\C1

IC50 [1]: 0.9 µM
IC50 [2]: 0.72 µM
IC50 [3]: 0.38 µM
IC50 [4]: 0.18 µM
IC50 [5]: 0.39 µM
Compound: CSC(=S)OC/C1=C/C[C@](C)(CCC=C(C)C)/C=C/[C@@H](OC(=O)C=C(C)C)[C@](C)(O)/C=C/C1=O

IC50 [1]: 12.3 µM
IC50 [2]: 7.44 µM
IC50 [3]: 8.73 µM
IC50 [4]: 4.06 µM
IC50 [5]: 9.88 µM
Compound: CC(C)=CCC[C@](C)(/C=C/[C@@H](OC(=O)C=C(C)C)[C@](C)(O)/C=C/C(=O)/C=C/N1CCOCC1)CC=O

IC50 [1]: 0.67 µM
IC50 [2]: 2.56 µM
IC50 [3]: 1.31 µM
IC50 [4]: 0.83 µM
IC50 [5]: 0.57 µM
Compound: CC(C)=CCC[C@]1(C)/C=C/[C@@H](OC(=O)C=C(C)C)[C@](C)(O)/C=C/C(=O)/C(COC(=O)c2ccc([N+](=O)[O-])cc2)=C\C1

IC50 [1]: 3.99 µM
IC50 [2]: 4.13 µM
IC50 [3]: 15.1 µM
IC50 [4]: 3.48 µM
IC50 [5]: 3.52 µM
Compound: CC(=O)OC/C1=C/C[C@](C)(CCC=C(C)C)/C=C/[C@@H](OC(=O)C=C(C)C)[C@](C)(OC(C)=O)/C=C/C1=O

IC50 [1]: 11.7 µM
IC50 [2]: 10.4 µM
IC50 [3]: 10.8 µM
IC50 [4]: 4 µM
IC50 [5]: 8.51 µM
Compound: CC(C)=CCC[C@]1(C)/C=C/[C@@H](OC(=O)C(C)C)[C@](C)(O)/C=C/C(=O)/C(CO)=C\C1

IC50 [1]: > 40 µM
IC50 [2]: > 40 µM
IC50 [3]: > 40 µM
IC50 [4]: > 40 µM
IC50 [5]: > 40 µM
Compound: COCO[C@@H]1/C=C/[C@@](C)(CCC=C(C)C)C/C=C(/CO)C(=O)/C=C/[C@@]1(C)O

IC50 [1]: 3.12 µM
IC50 [2]: 3.25 µM
IC50 [3]: 2.98 µM
IC50 [4]: 2.84 µM
IC50 [5]: 3.71 µM
Compound: COCOC/C1=C/C[C@](C)(CCC=C(C)C)/C=C/[C@@H](OC(=O)C=C(C)C)[C@](C)(O)/C=C/C1=O

IC50 [1]: 3.67 µM
IC50 [2]: 3.67 µM
IC50 [3]: 2.7 µM
IC50 [4]: 3.34 µM
IC50 [5]: 3.3 µM
Compound: CC(C)=CCC[C@]1(C)/C=C/[C@@H](OC(=O)C=C(C)C)[C@](C)(O)/C=C/C(=O)/C(C(=O)N(C)C)=C\C1

IC50 [1]: 0.61 µM
IC50 [2]: 0.84 µM
IC50 [3]: 0.15 µM
IC50 [4]: 0.16 µM
IC50 [5]: 0.39 µM
inhibition [6]: Active
inhibition [8]: inactive
Compound: CC(C)=CCC[C@]1(C)/C=C/[C@@H](OC(=O)C=C(C)C)[C@](C)(O)/C=C/C(=O)/C(CCl)=C\C1

IC50 [1]: > 40 µM
IC50 [2]: > 40 µM
IC50 [3]: > 40 µM
IC50 [4]: > 40 µM
IC50 [5]: > 40 µM
Compound: CC(C)=CCC[C@]1(C)/C=C/[C@@H](OC(=O)C=C(C)C)[C@](C)(O)CCC(=O)/C(CO)=C\C1

IC50 [1]: 6.04 µM
IC50 [2]: 7.81 µM
IC50 [3]: 4.1 µM
IC50 [4]: 4.18 µM
IC50 [5]: 2.51 µM
Compound: CCCC(=O)O[C@@H]1/C=C/[C@@](C)(CCC=C(C)C)C/C=C(/CO)C(=O)/C=C/[C@@]1(C)O

IC50 [1]: 4.51 µM
IC50 [2]: 2.95 to 4.63 µM
IC50 [3]: 2.95 to 4.63 µM
IC50 [4]: 2.95 to 4.63 µM
IC50 [5]: 2.95 to 4.63 µM
Compound: CC(=O)OC/C1=C/C[C@](C)(CCC=C(C)C)/C=C/[C@@H](OC(=O)C=C(C)C)[C@](C)(O)/C=C/C1=O
